What was measured:
[1] = target: T1, Sodium-dependent dopamine transporter (Homo sapiens, UniProt Q01959); assay: Displacement of [3H]BTCP from recombinant human dopamine transporter at 10 uM after 120 mins by scintillation counting method
[2] = target: Sodium channel protein type 5 subunit alpha (Homo sapiens, UniProt Q14524); assay: Inhibition of human Nav1.5 expressed in HEK cells by automated patchXpress electrophysiology method; assay type: ADME, cell-based
[3] = target: Sodium channel protein type 2 subunit alpha (Homo sapiens, UniProt Q99250); assay: Inhibition of human Nav1.2 expressed in HEK cells by patch clamp electrophysiology method; assay type: cell-based
[4] = target: Sodium channel protein type 4 subunit alpha (Homo sapiens, UniProt P35499); assay: Inhibition of human Nav1.4 expressed in HEK cells by patch clamp electrophysiology method; assay type: cell-based
[5] = Clearance in bile duct cannulated rat at 0.3 mg/kg, iv via infusion for 1 hr; assay type: ADME, organism-based; settings: in vivo
Summary of the method: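 Plasma clearance was taken from a study in bile duct cannulated rats.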

[6] = Half-life in iv dosed mouse; assay type: ADME, organism-based; settings: in vivo
[7] = Clearance in iv dosed mouse plasma; assay type: ADME, organism-based
Cytochrome P450 2C9 = Cytochrome P450 2C9 (Homo sapiens, UniProt P11712); assay: Inhibition of CYP2C9 (unknown origin); assay type: ADME
[8] = Intrinsic clearance in rat hepatocytes assessed per million cells; assay type: ADME, cell-based, Hepatocyte; settings: read-out: CLH
[9] = target: Sodium channel protein type 8 subunit alpha (Rattus norvegicus, UniProt O88420); assay: Inhibition of rat Nav1.6 expressed in HEK cells by patch clamp electrophysiology method; assay type: cell-based
[10] = target: Beta-2 adrenergic receptor (Homo sapiens) (UniProt P07550); assay: Agonist activity at recombinant human beta2 receptor expressed in CHOK1 cells assessed as increase in cAMP accumulation at 10 uM after 30 mins by HTRF assay relative to control; assay type: functional, cell-based
[11] = target: Endothelin-1 receptor (Homo sapiens) (UniProt P25101); assay: Agonist activity at human ETA receptor expressed in SK-N-MC cells assessed as increase in calcium flux at 10 uM by fluorimetric method relative to control; assay type: functional, cell-based
[12] = target: Histamine H1 receptor (Homo sapiens) (UniProt P35367); assay: Agonist activity at human H1 receptor expressed in HEK293 cells assessed as increase in calcium flux at 10 uM by fluorimetric method relative to control; assay type: functional, cell-based
[13] = target: Histamine H2 receptor (Homo sapiens) (UniProt P25021); assay: Agonist activity at recombinant human H2 receptor expressed in CHOK1 cells assessed as increase in cAMP accumulation at 10 uM measured after 30 mins by HTRF assay relative to control; assay type: functional, cell-based
[14] = target: 5-hydroxytryptamine receptor 1B (Homo sapiens, UniProt P28222); assay: Agonist activity at human 5-HT1B receptor expressed in HeLa cells assessed as increase in cAMP accumulation at 10 uM measured after 20 mins by HTRF method relative to control; assay type: functional, cell-based
[15] = target: Vasopressin V1a receptor (Homo sapiens) (UniProt P37288); assay: Agonist activity at human V1A receptor expressed in CHOK1 cells assessed as increase in calcium flux at 10 uM by fluorimetric method relative to control; assay type: functional, cell-based
[16] = target: Beta-2 adrenergic receptor (Homo sapiens) (UniProt P07550); assay: Antagonist activity at recombinant human beta2 receptor expressed in CHOK1 cells assessed as inhibition of isoproterenol-induced cAMP accumulation at 10 uM after 30 mins by HTRF assay relative to control; assay type: functional, cell-based
[17] = target: Histamine H1 receptor (Homo sapiens) (UniProt P35367); assay: Antagonist activity at human H1 receptor expressed in HEK293 cells assessed as inhibition of histamine-induced calcium flux at 10 uM by fluorimetric method relative to control; assay type: functional, cell-based
[18] = target: Muscarinic acetylcholine receptor M3 (Homo sapiens) (UniProt P20309); assay: Antagonist activity at human M3 receptor expressed in CHOK1 cells assessed as inhibition of acetylcholine-induced calcium flux at 10 uM by fluorimetric method relative to control; assay type: functional, cell-based
Rattus norvegicus = species: Rattus norvegicus; assay: Displacement of [3H]diltiazem from L-type calcium channel diltiazem binding site in rat brain at 10 uM after 120 mins by scintillation counting method
[19] = target: 5-hydroxytryptamine receptor 3A (Homo sapiens) (UniProt P46098); assay: Displacement of [3H]BRL 43694 from recombinant human 5-HT3 receptor at 10 uM measured after 120 mins by scintillation counting method
[20] = target: cGMP-inhibited 3',5'-cyclic phosphodiesterase 3B (Homo sapiens) (UniProt Q13370); assay: Inhibition of recombinant human PDE3B at 10 uM using [3H]cAMP as substrate measured after 20 mins by scintillation counting method relative to control
[21] = target: Epidermal growth factor receptor (Homo sapiens) (UniProt P00533); assay: Displacement of [125I] EGF from EGFR in human A431 cells at 10 uM after 60 mins by scintillation counting method; assay type: cell-based
[22] = target: Tyrosine-protein kinase Lck (Homo sapiens) (UniProt P06239); assay: Inhibition of recombinant human LCK at 10 uM using Ulight-Poly GAT[EAY(1:1:1)]n as substrate after 10 mins by LANCE assay
[23] = target: Peroxisome proliferator-activated receptor gamma (Homo sapiens) (UniProt P37231); assay: Displacement of [3H]rosiglitazone from recombinant human PPARgamma at 10 uM after 120 mins by scintillation counting method
[24] = target: Beta-2 adrenergic receptor (Homo sapiens) (UniProt P07550); assay: Displacement of [3H](-)CGP12177 from recombinant human beta2 receptor at 10 uM after 120 mins by scintillation counting method
Adenosine receptor A1 = Adenosine receptor A1 (Homo sapiens, UniProt P30542); assay: Agonist activity at recombinant human adenosine A1 receptor expressed in mouse BA/F3 cells assessed as increase in calcium flux by spectrophotometric method; assay type: functional, cell-based
[25] = Inhibition of sodium channel site2 (unknown origin) by radioligand binding assay relative to control; design: species or system Homo sapiens
[26] = target: Sodium-dependent noradrenaline transporter (Homo sapiens, UniProt P23975); assay: Displacement of [3H]nisoxetine from recombinant human norepinephrine transporter after 120 min by scintillation counting method
[27] = target: T1, Sodium-dependent dopamine transporter; assay: Displacement of [3H]BTCP from recombinant human dopamine transporter after 120 mins by scintillation counting method
[28] = Protein binding in non-human primate plasma assessed as fraction unbound at 2 uM; assay type: ADME, cell-free, Macaca mulatta; settings: rhesus monkey

Sequence of Beta-2 adrenergic receptor (Homo sapiens) (P07550 whole entry, looked up): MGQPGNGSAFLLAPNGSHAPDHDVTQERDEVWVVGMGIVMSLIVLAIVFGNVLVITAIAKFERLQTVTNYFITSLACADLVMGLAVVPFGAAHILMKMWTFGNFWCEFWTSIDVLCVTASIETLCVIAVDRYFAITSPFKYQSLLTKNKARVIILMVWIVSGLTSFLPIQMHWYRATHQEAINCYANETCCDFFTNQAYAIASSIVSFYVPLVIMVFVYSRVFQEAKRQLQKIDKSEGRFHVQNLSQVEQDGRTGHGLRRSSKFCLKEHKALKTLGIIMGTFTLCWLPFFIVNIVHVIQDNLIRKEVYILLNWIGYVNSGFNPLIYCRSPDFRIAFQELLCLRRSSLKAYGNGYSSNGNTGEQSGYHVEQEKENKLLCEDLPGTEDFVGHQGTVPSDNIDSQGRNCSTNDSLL
T1 sequence (Q01959 whole entry): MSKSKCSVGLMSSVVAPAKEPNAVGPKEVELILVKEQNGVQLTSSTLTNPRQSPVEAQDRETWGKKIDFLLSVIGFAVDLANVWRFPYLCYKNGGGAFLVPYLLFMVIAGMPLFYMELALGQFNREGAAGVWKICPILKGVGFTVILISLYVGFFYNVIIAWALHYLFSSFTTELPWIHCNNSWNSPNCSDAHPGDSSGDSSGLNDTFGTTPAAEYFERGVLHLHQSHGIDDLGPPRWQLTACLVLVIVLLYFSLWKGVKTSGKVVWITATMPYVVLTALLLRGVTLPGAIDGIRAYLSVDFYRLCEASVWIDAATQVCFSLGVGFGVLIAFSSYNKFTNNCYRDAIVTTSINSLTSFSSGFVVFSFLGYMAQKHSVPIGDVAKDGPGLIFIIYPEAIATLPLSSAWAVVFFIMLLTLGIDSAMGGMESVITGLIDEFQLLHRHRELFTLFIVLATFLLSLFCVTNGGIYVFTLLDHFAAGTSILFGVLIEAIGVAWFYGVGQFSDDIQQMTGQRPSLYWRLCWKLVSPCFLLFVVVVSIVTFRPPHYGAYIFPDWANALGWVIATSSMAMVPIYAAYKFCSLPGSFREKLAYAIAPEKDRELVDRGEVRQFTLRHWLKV
Sequence of Sodium-dependent noradrenaline transporter (P23975 whole entry): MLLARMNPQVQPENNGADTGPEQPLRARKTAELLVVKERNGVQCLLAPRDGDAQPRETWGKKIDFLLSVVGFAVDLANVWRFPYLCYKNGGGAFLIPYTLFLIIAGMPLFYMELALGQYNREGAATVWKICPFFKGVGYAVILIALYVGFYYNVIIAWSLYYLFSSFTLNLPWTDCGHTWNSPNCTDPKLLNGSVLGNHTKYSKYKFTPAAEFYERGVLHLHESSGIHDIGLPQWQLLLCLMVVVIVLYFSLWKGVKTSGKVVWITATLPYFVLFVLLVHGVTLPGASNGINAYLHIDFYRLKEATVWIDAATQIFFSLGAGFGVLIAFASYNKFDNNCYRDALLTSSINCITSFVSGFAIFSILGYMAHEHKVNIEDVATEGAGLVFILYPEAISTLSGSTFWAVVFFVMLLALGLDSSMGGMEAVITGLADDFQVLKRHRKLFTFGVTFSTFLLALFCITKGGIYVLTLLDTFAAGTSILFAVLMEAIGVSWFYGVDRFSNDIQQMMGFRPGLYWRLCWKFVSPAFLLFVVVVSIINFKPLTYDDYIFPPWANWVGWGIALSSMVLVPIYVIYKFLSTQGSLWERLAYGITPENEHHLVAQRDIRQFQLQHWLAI
Sequence of Histamine H1 receptor (Homo sapiens) (P35367 whole entry): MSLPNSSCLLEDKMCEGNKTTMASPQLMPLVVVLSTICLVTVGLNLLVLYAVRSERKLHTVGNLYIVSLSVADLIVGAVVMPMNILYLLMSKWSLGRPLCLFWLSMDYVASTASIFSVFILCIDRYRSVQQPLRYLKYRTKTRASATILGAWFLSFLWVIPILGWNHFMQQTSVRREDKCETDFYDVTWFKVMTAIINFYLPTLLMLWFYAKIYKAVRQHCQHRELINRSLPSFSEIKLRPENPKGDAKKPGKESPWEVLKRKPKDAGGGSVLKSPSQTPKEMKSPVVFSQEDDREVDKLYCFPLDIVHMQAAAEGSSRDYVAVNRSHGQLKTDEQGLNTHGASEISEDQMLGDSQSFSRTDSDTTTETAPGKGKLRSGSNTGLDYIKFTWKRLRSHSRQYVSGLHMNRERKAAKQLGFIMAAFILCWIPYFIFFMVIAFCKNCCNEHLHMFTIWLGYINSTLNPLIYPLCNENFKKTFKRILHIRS
Sequence of Muscarinic acetylcholine receptor M3 (Homo sapiens) (P20309 whole entry, looked up): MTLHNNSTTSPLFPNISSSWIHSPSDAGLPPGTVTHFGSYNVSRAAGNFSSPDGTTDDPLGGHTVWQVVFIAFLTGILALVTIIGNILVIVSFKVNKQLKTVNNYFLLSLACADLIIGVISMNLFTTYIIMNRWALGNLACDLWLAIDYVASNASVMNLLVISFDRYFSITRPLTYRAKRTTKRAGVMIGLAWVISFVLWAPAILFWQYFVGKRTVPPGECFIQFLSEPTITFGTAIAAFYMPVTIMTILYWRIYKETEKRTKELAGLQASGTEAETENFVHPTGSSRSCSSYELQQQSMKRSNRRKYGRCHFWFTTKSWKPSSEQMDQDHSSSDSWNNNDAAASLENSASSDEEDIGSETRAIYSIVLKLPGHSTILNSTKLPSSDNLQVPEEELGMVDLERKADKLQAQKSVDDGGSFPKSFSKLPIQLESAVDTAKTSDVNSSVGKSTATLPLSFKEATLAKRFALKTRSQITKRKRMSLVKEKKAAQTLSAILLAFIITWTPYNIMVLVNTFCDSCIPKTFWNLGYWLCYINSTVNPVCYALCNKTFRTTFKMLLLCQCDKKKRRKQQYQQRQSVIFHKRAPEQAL
Sequence of 5-hydroxytryptamine receptor 1B (P28222 whole entry): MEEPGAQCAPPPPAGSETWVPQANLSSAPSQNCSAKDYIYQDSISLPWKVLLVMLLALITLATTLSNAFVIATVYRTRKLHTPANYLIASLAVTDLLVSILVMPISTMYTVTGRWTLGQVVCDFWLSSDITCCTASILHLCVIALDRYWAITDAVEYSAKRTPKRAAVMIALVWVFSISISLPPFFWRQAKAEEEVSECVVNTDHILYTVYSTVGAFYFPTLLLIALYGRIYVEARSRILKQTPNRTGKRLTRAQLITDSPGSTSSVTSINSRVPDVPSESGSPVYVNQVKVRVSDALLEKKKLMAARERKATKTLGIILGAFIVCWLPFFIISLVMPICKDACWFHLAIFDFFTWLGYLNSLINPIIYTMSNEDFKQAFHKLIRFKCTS
Sequence of 5-hydroxytryptamine receptor 3A (Homo sapiens) (P46098 whole entry): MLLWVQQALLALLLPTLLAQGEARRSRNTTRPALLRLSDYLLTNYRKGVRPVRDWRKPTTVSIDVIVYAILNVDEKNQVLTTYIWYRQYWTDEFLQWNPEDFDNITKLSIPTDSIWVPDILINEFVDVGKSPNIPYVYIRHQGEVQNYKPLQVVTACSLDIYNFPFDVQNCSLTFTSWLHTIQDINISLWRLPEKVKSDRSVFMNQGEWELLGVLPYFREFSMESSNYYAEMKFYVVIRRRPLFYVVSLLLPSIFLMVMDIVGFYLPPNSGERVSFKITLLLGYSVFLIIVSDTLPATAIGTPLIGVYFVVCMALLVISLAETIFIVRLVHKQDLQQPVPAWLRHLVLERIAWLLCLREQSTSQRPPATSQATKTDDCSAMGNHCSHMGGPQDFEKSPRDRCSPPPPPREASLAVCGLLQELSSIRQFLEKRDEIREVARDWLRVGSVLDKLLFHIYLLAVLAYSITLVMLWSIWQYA
Sequence of Tyrosine-protein kinase Lck (Homo sapiens) (P06239 2-509 limits assumed): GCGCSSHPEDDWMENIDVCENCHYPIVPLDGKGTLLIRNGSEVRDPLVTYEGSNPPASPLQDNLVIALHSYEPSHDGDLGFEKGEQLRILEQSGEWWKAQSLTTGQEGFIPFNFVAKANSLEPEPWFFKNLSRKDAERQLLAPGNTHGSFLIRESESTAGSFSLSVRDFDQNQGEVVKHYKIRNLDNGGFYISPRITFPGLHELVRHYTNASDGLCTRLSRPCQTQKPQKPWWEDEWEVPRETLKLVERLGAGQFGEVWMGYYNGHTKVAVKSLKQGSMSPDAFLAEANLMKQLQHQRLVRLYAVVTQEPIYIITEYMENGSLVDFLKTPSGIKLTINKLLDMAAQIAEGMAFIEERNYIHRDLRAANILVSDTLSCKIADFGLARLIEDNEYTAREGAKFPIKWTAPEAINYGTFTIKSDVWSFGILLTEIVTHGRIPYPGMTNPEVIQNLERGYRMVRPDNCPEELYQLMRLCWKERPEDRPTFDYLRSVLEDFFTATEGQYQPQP
Sequence of Vasopressin V1a receptor (Homo sapiens) (P37288 whole entry, looked up): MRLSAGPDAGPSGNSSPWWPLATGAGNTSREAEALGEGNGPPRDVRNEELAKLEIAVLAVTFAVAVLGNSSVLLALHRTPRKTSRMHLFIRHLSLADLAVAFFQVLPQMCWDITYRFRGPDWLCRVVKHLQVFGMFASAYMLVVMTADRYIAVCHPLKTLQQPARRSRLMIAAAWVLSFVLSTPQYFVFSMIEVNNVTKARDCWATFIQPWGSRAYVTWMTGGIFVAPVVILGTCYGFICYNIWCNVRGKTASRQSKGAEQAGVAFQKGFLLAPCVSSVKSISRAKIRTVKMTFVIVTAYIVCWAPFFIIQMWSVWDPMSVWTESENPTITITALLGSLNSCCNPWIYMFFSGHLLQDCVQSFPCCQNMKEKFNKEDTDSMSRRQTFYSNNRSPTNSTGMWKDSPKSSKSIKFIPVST
Sequence of Histamine H2 receptor (Homo sapiens) (P25021 whole entry): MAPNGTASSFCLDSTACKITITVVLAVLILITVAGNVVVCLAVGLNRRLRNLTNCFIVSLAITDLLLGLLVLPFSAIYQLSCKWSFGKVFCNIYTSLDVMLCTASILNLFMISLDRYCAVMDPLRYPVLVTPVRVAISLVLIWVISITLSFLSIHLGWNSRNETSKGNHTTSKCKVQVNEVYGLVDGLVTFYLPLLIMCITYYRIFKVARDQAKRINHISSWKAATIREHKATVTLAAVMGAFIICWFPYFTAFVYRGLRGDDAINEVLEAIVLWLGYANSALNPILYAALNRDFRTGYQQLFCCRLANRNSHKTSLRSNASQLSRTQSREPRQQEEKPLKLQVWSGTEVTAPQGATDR

With `N#Cc1cc(S(=O)(=O)Nc2ncns2)ccc1Oc1ccc(-c2cccc(C(F)(F)F)c2)cc1-c1ccnc(CNCCC2CCNCC2)c1` the inhibition [1] was 84%, the IC50 [2] was 2 to 2.59 µM and the IC50 [3] was 0.00252 to 0.003 µM. For the same compound, the IC50 [4] was 1.45 µM, the clearance [5] was 59.8 mL/min/kg and the half-life [6] was 39.6 min. The clearance [7] was 36.5 mL/min/kg, the IC50 (Cytochrome P450 2C9) was 3.75 µM and the hepatocyte CLint [8] was under 6 µL/min/1e6 cells. For the same compound, the IC50 [9] was 0.00501 µM, the Activity [10] was 1% and the Activity [11] was 8%. For the same compound, the Activity [12] was 4%, the Activity [13] was -4% and the Activity [14] was 141%. For the same compound, the Activity [15] was -4%, the inhibition [16] was 11% and the inhibition [17] was -5%. For the same compound, the inhibition [18] was 29%, the inhibition (Rattus norvegicus) was 40% and the inhibition [19] was 27%. For the same compound, the inhibition [20] was -1%, the inhibition [21] was 35% and the inhibition [22] was 43%. The inhibition [23] was 33.4%, the inhibition [24] was 4% and the EC50 (Adenosine receptor A1) was 1.43 µM. The IC50 [25] was 0.048 µM, the Ki [25] was 0.043 µM and the IC50 [26] was 4.25 µM. The Ki [26] was 3.16 µM, the IC50 [27] was 4.01 µM and the Ki [27] was 2.12 µM. The fraction unbound at 2 µM [28] was 0.001.

Reference: ChEMBL document CHEMBL4177603 (Bioorg Med Chem Lett, 2017)
